The text below walks through data of publication PMC4796946 (Nature, 2015).

Series [1] has as its target T1, GPR68 (Homo sapiens, UniProt Q15743). Description: Split-luciferase. Type of series: cell-based. Conditions: for stimulation of cAMP production by benzodiazepines: 10 μM, pH 6.50 or 7.40. The method in brief:
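HEK293-T cells were co-transfected with receptor and GloSensor 7A reporter and plated at least 6 h at 15,000 cells/well in 1% dialysed FBS DMEM. Cells were loaded with 4 mM luciferin in drug buffer, pH 8.4, for 90 min at 37 °C; luciferin was then removed. Proton concentration-responses ran without and with rising test compound levels premixed in pH-adjusted HBSS/HEPES/MES (TAPS at high pH; BSA for some). Plates stood 20 min at room temperature before luminescence reading. Data were fitted to an allosteric operational model, with proton pEC50 as pKA.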
On the technique in general: cAMP levels reflect the balance of adenylyl cyclase and phosphodiesterase activity.

For another series, the target named is GPR65 (Homo sapiens, UniProt Q8IYL9). Description: Split-luciferase cAMP reporter assay, GPR65. Type of series: cell-based. Conditions: for inhibition of GPR65: receptors activated by protons or by BTB09089; for activity at GPR65: effect on proton response, cAMP. The method in brief:
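GPR65 was co-transfected with the GloSensor reporter into HEK293-T cells, which were then luciferin-loaded (4 mM, pH 8.4, 90 min, 37 °C). Test compound was applied in pH-adjusted HBSS/HEPES/MES buffer for 20 min at room temperature. The receptor was activated either by protons at pH 7.40 or by 30 μM reference agonist at pH 8.40. Luminescence was normalised to buffer basal. Data come from at least three assays, each at least in triplicate (≥16 measurements total).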
A general note: A reporter such as luciferase makes a cellular process visible.

A further series relates to phosphodiesterases. Kind of series: Phosphodiesterase inhibition.
Series [2] concerns the target T1, GPR68. Kind of series: Calcium mobilization assay. Type of series: cell-based. Conditions: 10 μM, GPR68 wild-type. The procedure, abridged: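 HEK293-T cells were transfected, plated overnight in DMEM with 1% dialysed FBS at 15,000 cells/well, then loaded 60 min at 37 °C (5% CO2) with Fluo-4 Direct dye in drug buffer containing 2.5 mM probenecid, pH 8.0. Test compound was added first (10 μM final before the pH addition), followed by 10 min reading. pH solutions (HBSS, 7 mM each HEPES/HEPPS/MES, NaOH-adjusted) were then added. Fluorescence was read 1/s for 4 min and expressed as fold of basal; n=3.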
For orientation: Calcium assays in cells follow changes in intracellular calcium, usually with a dye or a luminescent sensor.

For series [3], the system named is wild-type and GPR68 KO mice. Kind of series: Fear conditioning. Type of series: in vivo.
Series [4] addresses T1, GPR68. Description: Yeast growth assay, GPR68 paired with chimeric Gq yeast. Type of series: cell-based. Conditions: library screen at 10 μM. The method in brief: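 Yeast with receptor were diluted in SD-His-Ura medium to OD600 0.02 final. Test compound was 10 μM final, in triplicate, with 3-amino-1,2,4-triazole (pH 5.4) at a level set by titration without ligand. Growth ran at 30 °C for 2–5 days. Cells were resuspended and read at OD600. % growth stimulation = […], given as mean ± SEM of three wells.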

For the next series, the target named is GPR4 (Homo sapiens, UniProt P46093). Kind of series: Split-luciferase cAMP reporter assay, GPR4. Type of series: cell-based. Conditions: effect on proton response. The method in brief: (§1)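 GloSensor cAMP assay in HEK293-T cells co-transfected with receptor (wild-type or mutant) and GloSensor 7A, plated at 15,000 cells/well for at least 6 h. Cells were loaded with luciferin (4 mM, pH 8.4, 90 min, 37 °C), which was then removed. Test compound was added in NaOH-adjusted pH solutions (HBSS, 10 mM HEPES, 10 mM MES), 20 min at room temperature. Luminescence is given as RLU fold of buffer basal. Curves were fitted with a 4-parameter logistic; n≥3.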

The next series has as its system GABAA receptor. Description: Radioligand binding profiling. The method in brief:
(§2)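 Membranes came from animal brain tissue, stable cell lines or transiently transfected HEK293-T cells. Competition binding used a fixed radioligand concentration, incubated in the dark at 22 °C, and was ended by vacuum filtration onto GF/B filters, followed by beta counting. Values are mean pKi (n=2–4).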

Series [5] has as its system PKA and MAP kinase pathways. Type of series: cell-based, human. Conditions: 50 μM, 10 min, GPR68-expressing HEK293 cells.
The conditions of series [6]: cited from earlier work.
Series [7] has as its target GPR65 mutant receptors (D153A, R187L, F242A, Y272A) (Homo sapiens, UniProt Q8IYL9, D153A). Description: cAMP reporter assay at GPR65 mutant receptors. Type of series: cell-based. Conditions: GPR65 D153A. The procedure, abridged: as §1
The subject of series [8] is GPR65 mutant receptors (D153A, R187L, F242A, Y272A). Description: cAMP reporter assay at GPR65 mutant receptors. Type of series: cell-based, human. Conditions: GPR65 R187L, F242A, Y272A. The method in brief: as §1
The subject of another series is control HEK293 T cells. Description: cAMP reporter assay at control HEK293 T cells. Type of series: cell-based, human. The method in brief:
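Control HEK293-T cells were run in the GloSensor cAMP format: luciferin loading at 4 mM, pH 8.4, 90 min, 37 °C, then removal. Test compound in pH-adjusted HBSS/HEPES/MES buffer was applied for 20 min at room temperature before luminescence reading. Results are normalised fold of basal from at least three assays, each at least in triplicate (≥16 measurements).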

In series [9] the target is T1, GPR68. Description: PI hydrolysis assay in GPR68-transfected HEK293-T cells. Type of series: cell-based. Conditions: 10 μM, under equilibrium. The method in brief:
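Transfected HEK293-T cells (24 h) were plated in 10% FBS DMEM. After 5 h they were labelled overnight with 3H-inositol (1 μCi/well) in inositol-free DMEM with 5% dialysed FBS. Cells were washed with HBSS, 10 mM HEPES, 10 mM MES, 20 mM LiCl, pH 8.4. pH-adjusted solutions containing 20 mM LiCl and 10 μM test compound were applied for 20 min. Extraction used 50 mM ice-cold formic acid, 4 °C for 30 min; extracts were bead-captured (4 °C, 30 min) and counted as cpm; n=3.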

Another series has as its target 5-HT2B (Homo sapiens, UniProt P41595). Kind of series: Radioligand binding profiling. Conditions: profiling against 58 GPCRs, ion channels, and transporters. The procedure, abridged:
as §2

The next series concerns the target A2A receptor (Homo sapiens, UniProt P29274). Description: Radioligand binding profiling. Conditions: profiling against 58 GPCRs, ion channels, and transporters. The method in brief:
as §2

The mark [10] stands for this setting: cAMP production, proton as agonist.

Molecules are shown by their SMILES. “Also recorded” adds a separate entry of the source.

Sequence of GPR65 (Q8IYL9 whole entry): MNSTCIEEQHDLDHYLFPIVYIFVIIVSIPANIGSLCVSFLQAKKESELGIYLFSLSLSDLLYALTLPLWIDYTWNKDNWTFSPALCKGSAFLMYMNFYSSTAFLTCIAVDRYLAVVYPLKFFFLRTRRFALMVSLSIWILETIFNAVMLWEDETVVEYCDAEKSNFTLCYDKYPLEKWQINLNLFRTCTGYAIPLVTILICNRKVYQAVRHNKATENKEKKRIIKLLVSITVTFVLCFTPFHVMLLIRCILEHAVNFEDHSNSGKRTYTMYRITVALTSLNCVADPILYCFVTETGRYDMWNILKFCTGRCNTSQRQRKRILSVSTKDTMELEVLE
T1 sequence (Q15743 whole entry): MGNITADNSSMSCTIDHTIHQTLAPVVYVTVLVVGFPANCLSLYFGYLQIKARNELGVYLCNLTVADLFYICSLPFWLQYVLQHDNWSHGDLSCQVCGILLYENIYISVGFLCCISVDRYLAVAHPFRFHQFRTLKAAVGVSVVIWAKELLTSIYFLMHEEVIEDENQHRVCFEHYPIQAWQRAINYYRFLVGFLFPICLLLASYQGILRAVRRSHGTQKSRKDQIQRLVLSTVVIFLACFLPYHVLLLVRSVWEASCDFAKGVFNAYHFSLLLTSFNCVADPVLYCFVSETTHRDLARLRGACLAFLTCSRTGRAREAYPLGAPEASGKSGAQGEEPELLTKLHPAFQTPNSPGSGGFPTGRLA
Sequence of GPR4 (P46093 whole entry): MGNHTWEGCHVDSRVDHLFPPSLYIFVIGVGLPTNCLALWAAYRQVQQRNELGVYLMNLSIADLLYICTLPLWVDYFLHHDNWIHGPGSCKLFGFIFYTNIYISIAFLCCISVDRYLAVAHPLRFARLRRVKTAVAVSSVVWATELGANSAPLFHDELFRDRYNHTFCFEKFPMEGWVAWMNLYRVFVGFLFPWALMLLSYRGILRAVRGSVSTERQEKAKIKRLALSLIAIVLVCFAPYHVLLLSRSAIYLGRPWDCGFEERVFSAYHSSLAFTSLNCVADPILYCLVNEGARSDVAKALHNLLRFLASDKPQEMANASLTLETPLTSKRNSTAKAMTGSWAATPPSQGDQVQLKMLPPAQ
Sequence of GPR65 mutant receptors (D153A, R187L, F242A, Y272A) (Homo sapiens, UniProt Q8IYL9, D153A) (Q8IYL9 whole entry D153A): as the sequence (Q8IYL9 whole entry) above, with D153A counted along it
Sequence of 5-HT2B (P41595 whole entry): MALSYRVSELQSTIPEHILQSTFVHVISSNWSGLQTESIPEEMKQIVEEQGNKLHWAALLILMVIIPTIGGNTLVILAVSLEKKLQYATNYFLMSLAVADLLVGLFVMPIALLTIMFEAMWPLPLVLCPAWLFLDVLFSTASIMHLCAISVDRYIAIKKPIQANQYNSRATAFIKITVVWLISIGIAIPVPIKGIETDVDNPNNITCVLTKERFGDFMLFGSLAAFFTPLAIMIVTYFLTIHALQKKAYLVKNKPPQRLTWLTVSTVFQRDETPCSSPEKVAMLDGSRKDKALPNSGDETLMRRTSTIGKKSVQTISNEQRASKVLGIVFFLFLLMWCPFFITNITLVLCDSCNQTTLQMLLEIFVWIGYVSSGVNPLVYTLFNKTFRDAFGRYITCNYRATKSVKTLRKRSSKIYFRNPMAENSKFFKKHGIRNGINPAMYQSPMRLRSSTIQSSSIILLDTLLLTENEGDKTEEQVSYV
Sequence of A2A receptor (P29274 whole entry): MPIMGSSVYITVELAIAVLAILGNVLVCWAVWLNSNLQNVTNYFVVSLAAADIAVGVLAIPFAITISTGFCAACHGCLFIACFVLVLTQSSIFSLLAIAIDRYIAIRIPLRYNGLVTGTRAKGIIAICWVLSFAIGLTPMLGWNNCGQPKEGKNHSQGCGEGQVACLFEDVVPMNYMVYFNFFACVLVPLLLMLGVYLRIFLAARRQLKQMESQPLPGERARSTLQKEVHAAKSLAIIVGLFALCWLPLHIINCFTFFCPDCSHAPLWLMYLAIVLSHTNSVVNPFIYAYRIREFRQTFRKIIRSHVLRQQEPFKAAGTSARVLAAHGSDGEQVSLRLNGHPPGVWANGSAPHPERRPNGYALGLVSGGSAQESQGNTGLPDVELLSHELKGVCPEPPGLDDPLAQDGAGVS

On to `Nc1nc(NCCCc2ccccc2)nc(-c2ccccc2CO)n1` [C3], for which, at GPR68 [1] (setting [10]), the “allosteric effect (qualitative comparison)” value (from here on “allosteric effect”) is “reduced allostery”.

For the molecule `Cc1nc(-c2ncccn2)sc1C(=O)O[C@@H](c1ccccc1)c1ccncc1` [ZINC62678696], at GPR65, the “inhibition of GPR65” value is given as “GPR65-specific inhibition; also recorded: inhibited”.

As to `Nc1nc(-c2ccc(Cl)c(Cl)c2)c(-c2ccncc2)s1` [CGH2466], at GPR68 [1] (setting [10]), the “allosteric effect” value is recorded as “much lower than that of ogerin”. Further, the “GPR68 activity in the presence of Ro 20-1724” value at GPR68 [1] (with phosphodiesterase inhibitor Ro 20-1724) is given as “minimal activity”. The phosphodiesterase inhibition result in the series with phosphodiesterases is on record as “potent phosphodieseterase inhibitor”.

`Nc1nc(NCc2ccccc2)nc(-c2cccc(CO)c2)n1` [ZINC32547799]: on GPR68 [2], the “effect on proton-mediated calcium release” value is given as “little effect”. In addition, the learning and memory result in series [3] (wild-type mice) was “no measurable effect”. Further, in series [3] (wild-type mice, 10 mg/kg), the “contextual and cue memory” value was “no effect”; the learning result is “no effect”. Besides, in series [3] (wild-type mice, 30 mg/kg), the “contextual and cue memory” value is on record as “no effect”; the learning entry is given as “enhanced”.

As for `CCCCNc1c(C(=O)OCC)c(C)nc2c1cnn2CC` [tracazolate], the phosphodiesterase inhibition result with phosphodiesterases is reported as “potent phosphodieseterase inhibitor”.

As to `O=C1Nc2ccc(Cl)cc2C(c2ccccc2Cl)=NC1O` (centres unmarked) [lorazepam], the “stimulation of yeast growth” value on GPR68 [4] is on record as “more than two-fold”. Besides, at GPR68 [1], the “stimulation of cAMP production by benzodiazepines” value (from here on “stimulation of cAMP production”) was “stimulated cAMP production in a GPR68- and pH-dependent manner”. In addition, the “activity at GPR4” value on GPR4 is “no activity”. Moreover, on GPR65, the “activity at GPR65” value is on record as “no activity”. Moreover, the “activity in panel of CNS targets” value with GABAA receptor is given as “substantial activity”. In series [5], the “activation of PKA and MAP kinase pathways” value was “activate”. In series [6], the “concentration in plasma during treatment” value is “micromolar”.

Take `CN1N=C(SCc2ccc(Cl)cc2Cl)Sc2c1cnn(C)c2=O` [BTB09089, reference compound]: on GPR65, the “agonist activity at GPR65 (qualitative)” value was “weak agonist activity”, the “mode of action at GPR65” value is “allosteric agonist” and the “potentiation of proton efficacy/activity at GPR65” value is on record as “failed to potentiate”. For the same molecule, the “effect of D153A mutation on compound activity” value in series [7] is on record as “no effect”. For the same molecule, the “effect of R187L, F242A, Y272A mutations on compound activity” value in [8] was “reduced the activity”.

In the case of `O=C1CN=C(c2ccccc2)c2cc(Cl)ccc2N1` [desmethyldiazepam], at GPR68 [1], the “stimulation of cAMP production” value is “stimulated cAMP production in a GPR68- and pH-dependent manner”.

For `OC1CCC(Nc2nc(-c3ccccc3)nc3[nH]ccc23)CC1` (centres unmarked) [SLV320], the phosphodiesterase inhibition result in the series on phosphodiesterases is “potent phosphodieseterase inhibitor”.

On to `O=C1CN=C(c2ccccc2Cl)c2cc([N+](=O)[O-])ccc2N1` [clonazepam], for which the “stimulation of cAMP production” value at GPR68 [1] was “stimulated cAMP production in a GPR68- and pH-dependent manner”.

Consider `Nc1nc(NCCc2ccccc2)nc(-c2ccccc2CO)n1` [C2], for which the α-factor at GPR68 [1] (allosteric operational model, proton as agonist) was 22. Moreover, the “leftward shift of proton response relative to ogerin” value on GPR68 [1] (cAMP production) is given as 3 fold.

With `COc1ccc(-c2csc(NC(=O)CSc3nc[nH]n3)n2)cc1OC` [ZINC13684400], at GPR65, the “mode of action at GPR65” value is recorded as “allosteric agonist” and the “potentiation of proton efficacy/activity at GPR65” value is listed as “did not potentiate”. Besides, on GPR65 (pH 8.40), the “agonist activity at GPR65” value is listed as “over 2 fold of basal”. The “effect of D153A mutation on compound activity” value in series [7] is given as “much reduced the activity”. Further, the “effect of R187L, F242A, Y272A mutations on compound activity” value in [8] is reported as “reduced the activity”. For the same molecule, the “activity at control cells” value in the series with control HEK293 T cells is given as “without measurable activity”.

`Nc1nc(NCc2ccccc2)nc(-c2ccccc2CO)n1` [ogerin]: the “allosteric effect” value on GPR68 [1] (setting [10]) is listed as “much higher allosteric effect than lorazepam”. Besides, on GPR4, the “activity at GPR4” value is listed as “minimal PAM activity”. At GPR65, the “activity at GPR65” value is reported as “minimal PAM activity”. Moreover, at GPR68 [2], the “effect on proton-mediated calcium release” value is “inhibited”. The “effect on proton activity in PI hydrolysis” value at GPR68 [9] was “slightly potentiated”. For the same molecule, on 5-HT2B, the “affinity at 5-HT2B” value is reported as “moderate affinity”. On A2A receptor, the “affinity at A2A receptor” value was “moderate affinity”. For the same molecule, the “activation of PKA and MAP kinase pathways” value in series [5] is listed as “activate”. Besides, the memory retrieval result in series [3] (GPR68 KO mice, 10 mg/kg) is “no effect”. Besides, in series [3] (WT mice, 10 mg/kg), the contextual-based fear memory result is recorded as “attenuated” and the cue-based memory entry is listed as “without effects”.

Regarding `O=C1CCc2cc(-c3csc(NC(=O)c4ccc(-c5ccccc5F)o4)n3)ccc2N1` [ZINC9468042], the “inhibition of GPR65” value against GPR65 was “GPR65-specific inhibition”.

Turning to `O=C1CN=C(c2ccccc2F)c2cc(Cl)ccc2N1` [norfludiazepam], the “stimulation of cAMP production” value on GPR68 [1] was “stimulated cAMP production in a GPR68- and pH-dependent manner”.

For the molecule `Nc1nc(NCCCCc2ccccc2)nc(-c2ccccc2CO)n1` [C4], the “allosteric effect” value on GPR68 [1] (setting [10]) was “reduced allostery”.

Turning to `O=C(Nc1nc(-c2ccc3c(c2)OCCO3)cs1)c1csnn1` [ZINC41613384], on GPR65, the “inhibition of GPR65” value is on record as “GPR65-specific inhibition”.
